Source: article PMC9768356 (iScience, 2022)

Experiments:
Areg = Areg protein in BMDMs; format: cell-based, mice; details: n = 4 per group
How it was run: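 BMDMs: bone marrow cells from mouse hind legs, erythrocytes lysed, grown in DMEM with 10% FBS and 10 ng/mL GM-CSF at 37°C and 5% CO2. Non-adherent cells replated after 24 h and cultured 7 days, medium changed every 3 days. Cells were infected with E. coli and harvested at 12 h. Iron-loading agent 100 μM for 20 h or iron chelator 100 μM for 12 h. Lysis in RIPA, BCA protein assay, 20 or 40 μg on 12% SDS-PAGE, PVDF. Anti-Areg 1:1000 with β-actin loading control (1:5000), HRP secondaries 1:5000, ECL detection. Supernatant Areg by ELISA. n = 4 per group.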

YAP = YAP activation in BMDMs; format: cell-based, mice; details: E. coli 12 h, n = 4 per group
How it was run: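 Bone marrow cells from Fpn^flox/flox or Fpn^LysM/LysM mice were erythrocyte-lysed and grown in DMEM/10% FBS with 10 ng/mL GM-CSF. Nonadherent cells were replated after 24 h and cultured 7 days, with medium changed every 3 days. Cells were infected with E. coli (12 h) with DFO (100 μM, 12 h). Lysates were blotted for P-YAP and YAP (1:1000 each) with a β-actin control (1:5000); n = 4.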

[1] = cited from earlier work

CC(=O)N(O)CCCCCNC(=O)CCC(=O)N(O)CCCCCNC(=O)CCC(=O)N(O)CCCCCN [DFO, desferrioxamine]
protein levels of Areg, Fpn^LysM/LysM BMDMs, DFO (Areg; Fpn^LysM/LysM BMDMs, E. coli 12 h, DFO 100 μM, 12 h): decreased YAP activity and the protein levels of Areg
protein levels of Areg, Fpn^flox/flox BMDMs, DFO (Areg; Fpn^flox/flox BMDMs, E. coli 12 h, DFO 100 μM, 12 h): decreased YAP activity and the protein levels of Areg
YAP activity, Fpn^LysM/LysM BMDMs, DFO (YAP; Fpn^LysM/LysM BMDMs, DFO 100 μM, 12 h): decreased YAP activity
YAP activity, Fpn^flox/flox BMDMs, DFO (YAP; Fpn^flox/flox BMDMs, DFO 100 μM, 12 h): decreased YAP activity

CC[C@H](C)[C@@H]1NC(=O)[C@@H](NC(=O)[C@@H](NC(=O)[C@@H]2CCCN2C(=O)[C@H](Cc2ccccc2)NC(=O)[C@H](Cc2c[nH]cn2)NC(=O)[C@@H](NC(=O)[C@@H](N)CC(=O)O)[C@@H](C)O)[C@@H](C)CC)CSSC[C@@H](C(=O)N[C@@H](CCCCN)C(=O)N[C@H](C(=O)O)[C@@H](C)O)NC(=O)[C@@H]2CSSC[C@@H]3NC(=O)[C@@H]4CSSC[C@H](NC(=O)[C@H](Cc5ccccc5)NC1=O)C(=O)N[C@@H](CSSC[C@H](NC(=O)[C@H](CCCCN)NC(=O)[C@H](CO)NC(=O)[C@H](CCCNC(=N)N)NC(=O)[C@H](Cc1c[nH]cn1)NC3=O)C(=O)NCC(=O)N[C@@H](CCSC)C(=O)N2)C(=O)NCC(=O)N4 [Hepcidin]
prevention of bacterial dissemination ([1]; by limiting extracellular iron availability): prevent bacterial dissemination by limiting extracellular iron availability
pharmacokinetics [1]: poor pharmacokinetics

ferric ammonium citrate
production and secretion of Areg, Fpn^flox/flox BMDMs, FAC (Areg; Fpn^flox/flox BMDMs, E. coli 12 h, FAC 100 μM, 20 h): promoted the production and secretion of Areg
activation of YAP signaling, Fpn^flox/flox BMDMs, FAC (YAP; Fpn^flox/flox BMDMs, FAC 100 μM, 20 h): significantly facilitated the activation of YAP signaling

verteporfin
protein levels of macrophage-derived Areg (YAP inhibition) (Areg; BMDMs and supernatant, 12 h after E. coli infection): dramatically downregulated the protein levels of macrophage-derived Areg
